For orientation: clearance means the volume of plasma or blood freed of the substance per unit of time. Higher therefore signals a high capacity for elimination. As usually defined, the IC50 is the concentration that inhibits the measured activity by half.

The source made the active and inactive calls. No cut-off for these calls is given here.

Data set [1] concerns the target T1, Guanylate cyclase soluble subunit alpha-1 (Rattus norvegicus) (UniProt P19686).
T1 sequence (whole entry): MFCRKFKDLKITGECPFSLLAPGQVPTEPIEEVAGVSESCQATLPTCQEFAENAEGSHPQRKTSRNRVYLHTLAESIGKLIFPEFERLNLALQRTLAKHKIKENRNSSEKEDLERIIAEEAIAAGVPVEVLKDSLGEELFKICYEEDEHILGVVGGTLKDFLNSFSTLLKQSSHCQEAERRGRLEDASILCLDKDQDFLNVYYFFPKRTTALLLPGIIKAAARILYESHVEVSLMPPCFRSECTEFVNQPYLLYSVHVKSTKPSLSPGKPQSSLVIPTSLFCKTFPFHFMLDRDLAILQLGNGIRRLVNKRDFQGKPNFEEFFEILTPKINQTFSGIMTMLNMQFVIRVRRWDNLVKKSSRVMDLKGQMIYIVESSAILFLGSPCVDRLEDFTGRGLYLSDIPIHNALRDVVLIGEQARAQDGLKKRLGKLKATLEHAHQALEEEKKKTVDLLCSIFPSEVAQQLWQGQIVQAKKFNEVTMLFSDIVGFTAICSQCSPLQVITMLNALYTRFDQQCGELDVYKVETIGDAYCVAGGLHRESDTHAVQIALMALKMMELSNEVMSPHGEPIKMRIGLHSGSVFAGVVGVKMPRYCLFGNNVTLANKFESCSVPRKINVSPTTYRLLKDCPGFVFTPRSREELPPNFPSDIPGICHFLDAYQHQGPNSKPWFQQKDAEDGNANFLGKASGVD
Kind of data set: Stimulation of rat recombinant sGCalpha1 subunit expressed in CHO cells using alpha-[32P]GTP as substrate assessed as >=3 fold increase in [32P]cGMP formation after 10 mins by radioimmunoassay. It is filed as cell-based.

Data set [2] in a line: Volume of distribution at steady state in iv dosed Beagle dog after 24 hrs by LC-MS analysis. The settings on record: in vivo, read-out: Vdss. It is filed as ADME, organism-based, Canis lupus familiaris. In outline: (§1)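 Male Wistar rats and female beagle dogs. iv in plasma/DMSO (rat) or H2O/PEG 400/EtOH (dog). Oral gavage in H2O/PEG 400/EtOH for both. Rats jugular-catheterised ≥1 d before dosing. Usually >10 blood samples, at least two after 24 h. Plasma quantified by LC-MS with internal standard. CL, t1/2, Vss and F calculated from plasma curves. Blood clearance via blood/plasma ratio (20 min blood incubation).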

Data set [3] can be described thus: Clearance in iv dosed Wistar rat blood after 24 hrs by LC-MS analysis. It is filed as ADME, organism-based. The conditions noted are these: whole blood. In outline:
as §1

Data set [4] can be described thus: Terminal half life in iv dosed Beagle dog blood after 24 hrs by LC-MS analysis. It is filed as ADME, organism-based, Canis lupus familiaris. The conditions noted are these: whole blood, read-out: beta t1/2 (converted). In outline:
as §1

Data set [5] is described as follows: Drug metabolism in human hepatocytes assessed as CYP-mediated (2S,3S,4S,5R,6R)-6-(6-amino-2-(5-fluoro-1-(2-fluorobenzyl)-1H-pyrazolo[3,4-b]pyridin-3-yl)-5-(methoxycarbonylamino)pyrimidin-4-ylamino)-3,4,5-trihydroxytetrahydro-2H-pyran-2-carboxylic acid metabolite formation. It is filed as ADME, cell-based.
For the next data set, the system named is Saphenous artery. In words: Vasorelaxant activity in nirate-tolerant Chinchilla rabbit saphenous artery ring administered at the beginning of the last resting period of 28 mins in presence of sorbide dinitrate. In kind it is functional. The settings on record: Oryctolagus cuniculus.
Data set [6] concerns Heart. In words: Cardiotoxicity in Wistar rat assessed as effect on heart rate administered for 20 mins. In kind it is toxicity, tissue-based. In outline: (§2)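 Male Wistar rats (200−250 g) anesthetized with Narcoren 100 mg/kg ip. Excised heart Langendorff-perfused at constant flow 10 mL/min with Krebs−Henseleit buffer gassed with 95% O2/5% CO2. Values expressed as relative change from baseline before compound application.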

Data set [7] relates to Heart. Kind of data set: Cardiotoxicity in Wistar rat assessed as effect on left ventricular diastolic pressure administered for 20 mins. In kind it is toxicity, tissue-based. The method in brief: as §2
Data set [8] deals with Rattus norvegicus. In words: Antihypertensive activity in L-NAME-treated renin transgenic rat co-expressing RenTG(mRRen2)27 assessed as reduction in systolic blood pressure increase at 3 to 10 mg/kg, administered qd via oral gavage up to 21 days. It is filed as functional, organism-based. The method in brief: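 Male RenTG(mRRen2)27 rats, 8 weeks old, given L-NAME in drinking water (50 mg/L) throughout. Randomised to placebo (2 mL/kg qd, n = 20) or 3 and 10 mg/kg/day po by gavage qd (n = 15 per group). Tail-cuff blood pressure on day 0, 7, 14 and 21. Plasma taken at day 22 end. Unpaired t test, mean ± SEM.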

Data set [9] concerns Rattus norvegicus. In words: Antihypertensive activity in L-NAME-treated renin transgenic rat co-expressing RenTG(mRRen2)27 assessed as reduction in heart hypertrophy in right ventricle administered qd via oral gavage up to 21 days relative to control. It is filed as functional. In outline:
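Renin transgenic RenTG(mRRen2)27 male rats, 8 weeks old, on L-NAME drinking water (50 mg/L). Dosed by gavage qd with placebo (n = 20) or 3 or 10 mg/kg/day (n = 15 each). At day 22 animals were anesthetized and sacrificed, and left and right ventricles were dissected and weighed for hypertrophy. Unpaired t test versus placebo.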

With `COC(=O)Nc1c(N)nc(-c2nn(Cc3ccccc3F)c3ncc(F)cc23)nc1N` [VERICIGUAT], the MEC in [1] was 0.3 µM. In addition, the Vd in data set [2] stood at 1.4 L/kg. Besides, in data set [3], the clearance was 0.3 L/h/kg. For the same compound, in data set [4], the half-life is 6.2 h. Besides, the Drug metabolism entry in data set [5] is listed as “Metabolite_Detected”. In the data set with Saphenous artery, the IC50 is 5.8 nM. Moreover, the figures for the Activity entry in the data set on Heart [6], in the data set with Heart [7] and in the data set on Rattus norvegicus [9] were “Non-Toxic”, “Non-Toxic” and “Dose-dependent effect”, respectively. Moreover, the result in the data set with Rattus norvegicus [8] was Active.

For the origin of these results see ChEMBL document CHEMBL4014344, “Discovery of the Soluble Guanylate Cyclase Stimulator Vericiguat (BAY 1021189) for the Treatment of Chronic Heart Failure” (J Med Chem, 2017).
